Only some compounds are listed: those with a hit (about 1.9% of all), similar ones and a draw of the others.
CHRM4 agonist: human M4 muscarinic receptor agonists, primary screen, CHO-K1 cells, Fluo-8 calcium fluorescence | CHO-K1 hM4/Gqi5; vehicle 0%, full acetylcholine response 100% | AID 624127, 2012 | activation, % at 3 µM | 360,000 compounds, 0.14% hits;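 active = activation above the run mean over all test wells plus 3 SD, cut at about 32% in these data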;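 also: peak over basal fluorescence ratio per well then scaled between controls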
Target sequence (P08173 whole entry, looked up): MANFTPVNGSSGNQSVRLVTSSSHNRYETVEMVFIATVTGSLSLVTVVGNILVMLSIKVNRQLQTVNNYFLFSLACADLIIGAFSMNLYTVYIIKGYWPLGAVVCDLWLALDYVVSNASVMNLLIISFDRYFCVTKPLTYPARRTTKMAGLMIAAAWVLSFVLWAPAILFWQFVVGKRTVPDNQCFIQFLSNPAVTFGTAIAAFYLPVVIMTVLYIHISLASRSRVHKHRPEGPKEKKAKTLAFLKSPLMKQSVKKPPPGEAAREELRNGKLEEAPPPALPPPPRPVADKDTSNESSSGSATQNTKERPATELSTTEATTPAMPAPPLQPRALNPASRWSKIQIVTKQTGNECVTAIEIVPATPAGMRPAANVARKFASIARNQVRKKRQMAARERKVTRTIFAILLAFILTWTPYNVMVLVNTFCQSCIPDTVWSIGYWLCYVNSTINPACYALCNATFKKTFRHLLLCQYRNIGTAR
CHRM5 antagonist: human M5 muscarinic receptor antagonists, primary screen, CHO cells, Fluo-8 calcium fluorescence. CHO-hM5 cells, ACh EC80. AID 624040, 2012. 360,000 compounds, 0.59% hits. inhibition, % at 3 µM. Muscarinic acetylcholine receptor M5 (Homo sapiens), P08912;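 active = inhibition above a per-plate cutoff, the mean of that plate's test compounds plus 3 SD, cut at about 27% in these data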
CHRM4 PAM: human M4 muscarinic receptor positive allosteric modulators, primary screen, CHO-K1 cells, Fluo-8 calcium fluorescence; activation, % at 3 µM; AID 624126, 2012; 360,000 compounds, 0.4% hits; CHO-K1 hM4/Gqi5, ACh EC20; 0% = ACh EC20, 100% = maximal ACh; Muscarinic acetylcholine receptor M4 (Homo sapiens), P08173;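 active = activation above its plate's cutoff, the mean activation of sample wells plus 3 SD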
M4 antag: human M4 muscarinic receptor antagonists, primary screen, CHO cells, Fluo-8 calcium fluorescence | AID 624125, 2012 | CHO-hM4 cells, ACh EC80 | inhibition, % at 3 µM | 360,000 compounds, 0.73% hits | Muscarinic acetylcholine receptor M4 (Homo sapiens), P08173;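 active = inhibition above its plate's cutoff, the mean inhibition of sample wells plus 3 SD, cut at about 27% in these data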
CHRM5 agonist: human M5 muscarinic receptor agonists, primary screen, CHO-K1 cells, Fluo-8 calcium fluorescence; Muscarinic acetylcholine receptor M5 (Homo sapiens), P08912; CHO-K1 hM5 cells; 0% DMSO wells, 100% maximal acetylcholine response; activation, % at 3 µM; 360,000 compounds, 0.19% hits; AID 624037, 2012;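 active = activation above the run's mean over test compounds plus 3 SD, cut at about 23% in these data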;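 also: signal is peak over basal fluorescence ratio across the kinetic read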
M5 PAM: human M5 muscarinic receptor positive allosteric modulators, primary screen, CHO-K1 cells, Fluo-8 calcium fluorescence | Muscarinic acetylcholine receptor M5 (Homo sapiens), P08912 | CHO-K1 hM5, ACh EC20 PAM; 0% = ACh EC20, 100% = ACh EC100 | activation, % at 3 µM | 360,000 compounds, 0.3% hits;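 active = activation above the run cutoff, the mean activation of all test compounds plus 3 SD, cut at about 18% in these data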
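system = human M5 receptor in CHO-K1 cells | reagent = EC20 acetylcholine as agonist stimulus | compound dosing = single-point, 3 µM nominal | incubation = Fluo-8 loading 80 min at 37 °C plus 30 min room temperature | detection = Fluo-8 calcium dye fluorescence, kinetic read | benchmarks = low control EC20 acetylcholine (0%), high control EC100 acetylcholine (100%)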
Large screens that a line does not name were inactive.

Cc1ccc(C(C)C)c(OCC#CCN2CCCC2)c1	CHRM5 antagonist 44, M4 antag 32
O=P(Oc1ccccc1)(N1CCOCC1)N1CCOCC1	CHRM4 PAM 15
CCOP(=S)(OCC)Oc1cc(C)nc(C(C)C)n1	none
c1ccc(C2(N3CCCCC3)CCCCC2)cc1	none
CN(C)CC#CCC(O)(c1ccccc1)C1CCCC1 (centres undefined)	CHRM5 antagonist 94, M4 antag 87
O=c1[nH]c2ccccc2n1C1CCN(Cc2ccc(-c3nc4ccc(F)cc4nc3-c3ccccc3)cc2)CC1	none
CCc1nc2ccc(Br)cc2c(=O)n1-c1ccccc1C(F)(F)F	none
COc1ccc2nc(-c3ccc(CN4CCC(n5c(=O)[nH]c6ccccc65)CC4)cc3)c(-c3ccccc3)nc2c1	none
O=C1CC(c2cccnc2)=NN1c1ccc(Cl)cc1Cl	none
C[C@@H]1O[C@@H](O[C@H]2C[C@@H](O)[C@]3(CO)[C@H]4[C@H](O)C[C@]5(C)[C@@H](C6COC(=O)C6)CC[C@]5(O)[C@@H]4CC[C@]3(O)C2)[C@H](O)[C@H](O)[C@H]1O (some centres undefined)	M4 antag 34
C[C@H]1CN([C@@H](C)CO)C(=O)CCCn2nncc2CO[C@H]1CN(C)C(=O)Oc1ccc2ccccc2c1	none
COC(=O)[C@@]1(Sc2ccc(C)cc2)CC(=O)N(P(=O)(OC)OC)[C@@H]1c1ccccc1	none
CC1=C[C@@H]2c3cccc4[nH]cc(c34)C[C@H]2N(C)C1	M4 antag 57
C(#CCN1CCCCC1)COCc1ccccc1	none
OC(CC#CCN1CCCCCC1)(c1ccccc1)C1CCCC1 (centres undefined)	CHRM5 antagonist 84, M4 antag 91
CCC[N+]12CCC(CC1)C(=C(c1ccccc1)c1ccccc1)C2	CHRM5 antagonist 94, M4 antag 57
C[C@H]1CC[C@@H]2N(C1)C[C@H]1[C@@H]3C[C@H]4[C@@H](CC(=O)[C@H]5C[C@@H](O)CC[C@@]54C)[C@@H]3CC[C@H]1[C@]2(C)O	M4 antag 85
c1ccc2c(c1)[IH]c1ccccc1-2	none
CCN(CC)CCC(=O)O[C@H]1CC[C@]2(C)C3CC[C@@]4(C)C(CC[C@]4(C)O)C3CC[C@H]2C1 (some centres undefined)	M4 antag 28
CCCn1ncc(CN2CCCC(C(=O)c3cccc(OC)c3)C2)c1C (centres undefined)	M4 antag 55
CCC(c1nnnn1Cc1ccccc1)N1CCC(n2c(=O)[nH]c3ccccc32)CC1 (centres undefined)	M4 antag 27
C[C@]12CC[C@H](O)CC1C(=O)CC1C2CC[C@@]2(C)C1CC[C@@H]2O (some centres undefined)	none
CC1CC(OC(=O)c2ccccc2)CC(C)N1C (centres undefined)	M4 antag 30
N#CC(C#N)=NNc1ccc(-n2ccc(C(F)(F)F)n2)cc1	CHRM5 antagonist 30
CN1C2CCC1CC(OC(=O)c1cccc(O)c1)C2 (centres undefined)	none
C[C@H]1COc2cc(N3CCN(C)CC3)ccc2S(=O)(=O)N1	none
OCC[N+]12CCC(CC1)C(C(O)(c1ccccc1)c1ccccc1)C2 (centres undefined)	none
CN1C[C@H](CO)C=C2c3cccc4[nH]cc(c34)C[C@H]21	none
CN1CCC(OC(=O)C2c3ccccc3Oc3ccccc32)CC1	CHRM5 antagonist 99, M4 antag 99
COC1C(C)OC(OC2CC(C)(O)Cc3cc4c(c(O)c32)C(=O)c2c(O)cc3c(c2C4=O)OC2OC3(C)C(O)C(N(C)C)C2O)C(OC)C1(C)OC (centres undefined)	CHRM5 agonist 30

Source: PubChem BioAssay
